Data set [1] can be described thus: Drug level in methionine and choline deficient fed Sprague-Dawley rat urine treated with ezetimibe at 10 mg/kg, iv after 120 mins by LC-MS/MS method. Further details: dose 10 mg/kg, route intravenous. The note with it: in vivo, 2 h. The class given is ADME, organism-based. In short, it runs like this:
(§1)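 After 8 weeks MCD diet, male SD rats under urethane received EZE 10 mg/kg i.v. through femoral vein cannula (ethanol/propylene glycol/PEG 400/water vehicle; n=3-5). Terminal urine taken by bladder puncture at 120 min; EZE and β-glucuronidase-hydrolysed total EZE measured by LC-MS/MS; glucuronide by difference.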

Data set [2] can be described thus: Drug level in methionine and choline deficient fed Sprague-Dawley rat bile treated with ezetimibe at 10 mg/kg, iv after 30 to 90 mins by LC-MS/MS method. The class given is ADME, organism-based. Further details: dose 10 mg/kg, route intravenous. The note with it: in vivo. A digest of the protocol: (§2)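 Male SD rats (200-250 g) on MCD diet 8 weeks, urethane-anesthetized (1.2 g/kg i.p.), femoral vein/artery and bile duct cannulated, core temperature maintained. EZE 10 mg/kg i.v. via femoral vein in 10% ethanol/40% propylene glycol/30% PEG 400/20% water (n=3-5). Bile collected at 15-min intervals over 120 min; total EZE after β-glucuronidase (50°C, 60 min) and EZE by LC-MS/MS; glucuronide = total minus parent.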

Data set [3] in a line: Drug level in methionine and choline deficient fed Sprague-Dawley rat urine at 10 mg/kg, iv after 120 mins by LC-MS/MS method. The class given is ADME, organism-based. The arrangement: dose 10 mg/kg, route intravenous. The note with it: in vivo, 2 h. A digest of the protocol:
as §1

Data set [4] is described as follows: Drug metabolism in methionine and choline deficient fed Sprague-Dawley rat urine assessed as ezetimibe glucuronide formation at 10 mg/kg, iv after 120 mins by LC-MS/MS method. The arrangement: dose 10 mg/kg, route intravenous. It counts as ADME, organism-based. The note with it: in vivo, 2 h. In short, it runs like this:
as §1

The test system of data set [5] is Rattus norvegicus. Put plainly: Effect on total bile acid levels in Sprague-Dawley rat nonalcoholic steatohepatitis model at 10 mg/kg, po after 120 mins by spectrophotometry. It counts as functional, organism-based. The arrangement: dose 10 mg/kg.
Data set [6] has as its system Rattus norvegicus. Put plainly: Effect on total bile acid levels in Sprague-Dawley rat nonalcoholic steatohepatitis model at 10 mg/kg, iv after 120 mins by spectrophotometry. The class given is functional, organism-based. The arrangement: dose 10 mg/kg.
Data set [7] deals with Plasma. Put plainly: Drug level in methionine and choline deficient fed Sprague-Dawley rat plasma at 10 mg/kg, po after 40 mins by LC-MS/MS method. The note with it: in vivo. It counts as ADME, organism-based. Further details: dose 10 mg/kg, route oral. A digest of the protocol: (§3)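 Cannulated, urethane-anesthetized male SD rats after 8 weeks MCD diet given EZE 10 mg/kg orally in 0.25% carboxymethylcellulose (n=3-5). Plasma collected from 2 to 120 min post-dose; total EZE (after β-glucuronidase, 50°C 60 min) and parent EZE quantified by LC-MS/MS; glucuronide = total minus parent. Mean ± SEM.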

For data set [8], the system named is Plasma. Kind of data set: Drug metabolism in methionine and choline deficient fed Sprague-Dawley rat plasma assessed as ezetimibe glucuronide formation at 10 mg/kg, po after 40 mins by LC-MS/MS method. It counts as ADME, organism-based. The arrangement: dose 10 mg/kg, route oral. The note with it: in vivo. A digest of the protocol: as §3
Data set [9] concerns Plasma. Put plainly: Drug level in methionine and choline deficient fed Sprague-Dawley rat plasma at 10 mg/kg, po after 120 mins by LC-MS/MS method. The class given is ADME, organism-based. Further details: dose 10 mg/kg, route oral. Conditions: in vivo, 2 h. A digest of the protocol: as §3
The subject of data set [10] is Plasma. Put plainly: Drug metabolism in methionine and choline deficient fed Sprague-Dawley rat plasma assessed as ezetimibe glucuronide formation at 10 mg/kg, po after 120 mins by LC-MS/MS method. It counts as ADME, organism-based. The note with it: in vivo, 2 h. The arrangement: dose 10 mg/kg, route oral. A digest of the protocol: as §3
Data set [11] concerns Plasma. Put plainly: Drug level in methionine and choline deficient fed Sprague-Dawley rat plasma at 10 mg/kg, iv after 40 mins by LC-MS/MS method. The note with it: in vivo. It counts as ADME, organism-based. The arrangement: dose 10 mg/kg, route intravenous. A digest of the protocol: (§4)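 MCD-diet (8 weeks) male SD rats under urethane, femoral artery/vein and bile duct cannulated; EZE 10 mg/kg i.v. bolus via femoral vein in ethanol/propylene glycol/PEG 400/water vehicle (n=3-5). Arterial plasma sampled from 2 to 120 min; 25 µL plasma analysed by LC-MS/MS with and without β-glucuronidase pre-hydrolysis; glucuronide calculated by difference. Mean ± SEM.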

Data set [12] relates to Plasma. Put plainly: Drug metabolism in methionine and choline deficient fed Sprague-Dawley rat plasma assessed as ezetimibe glucuronide formation at 10 mg/kg, iv after 40 mins by LC-MS/MS method. It counts as ADME, organism-based. The arrangement: dose 10 mg/kg, route intravenous. Conditions: in vivo. A digest of the protocol:
as §4

The test system of data set [13] is Plasma. Kind of data set: Drug level in methionine and choline deficient fed Sprague-Dawley rat plasma at 10 mg/kg, iv after 120 mins by LC-MS/MS method. The class given is ADME, organism-based. Further details: dose 10 mg/kg, route intravenous. Conditions: in vivo, 2 h. A digest of the protocol: as §4
The test system of data set [14] is Plasma. Put plainly: Drug metabolism in methionine and choline deficient fed Sprague-Dawley rat plasma assessed as ezetimibe glucuronide formation at 10 mg/kg, iv after 120 mins by LC-MS/MS method. The class given is ADME, organism-based. Further details: dose 10 mg/kg, route intravenous. The note with it: in vivo, 2 h. A digest of the protocol: as §4
A short description of data set [15]: Drug level in methionine and choline deficient fed Sprague-Dawley rat bile at 10 mg/kg, po after 120 mins by LC-MS/MS method. It counts as ADME, organism-based. The arrangement: dose 10 mg/kg, route oral. Conditions: in vivo, 2 h. A digest of the protocol: (§5)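 Male SD rats (200-250 g) fed MCD diet 8 weeks, urethane-anesthetized with femoral and bile duct cannulae. EZE 10 mg/kg by oral gavage in 0.25% carboxymethylcellulose (n=3-5). Bile taken at 15-min intervals to 120 min; samples ±β-glucuronidase hydrolysis (50°C, 60 min), hydroxychalcone internal standard, LC-MS/MS on C18 gradient; glucuronide derived as total minus unconjugated EZE.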

The nature of data set [16]: Drug metabolism in methionine and choline deficient fed Sprague-Dawley rat bile assessed as ezetimibe glucuronide formation at 10 mg/kg, po after 120 mins by LC-MS/MS method. The class given is ADME, organism-based. The arrangement: dose 10 mg/kg, route oral. Conditions: in vivo, 2 h. In short, it runs like this:
as §5

Data set [17] can be described thus: Drug level in methionine and choline deficient fed Sprague-Dawley rat bile at 10 mg/kg, iv after 30 to 90 mins by LC-MS/MS method. Conditions: in vivo. It counts as ADME, organism-based. The arrangement: dose 10 mg/kg, route intravenous. In short, it runs like this:
as §2

A short description of data set [18]: Drug metabolism in methionine and choline deficient fed Sprague-Dawley rat bile assessed as ezetimibe glucuronide formation at 10 mg/kg, iv after 30 to 90 mins by LC-MS/MS method. The class given is ADME, organism-based. Further details: dose 10 mg/kg, route intravenous. Conditions: in vivo. A digest of the protocol: as §2
Data set [19] in a line: Drug level in methionine and choline deficient fed Sprague-Dawley rat urine at 10 mg/kg, po after 120 mins by LC-MS/MS method. The class given is ADME, organism-based. Conditions: in vivo, 2 h. Further details: dose 10 mg/kg, route oral. In short, it runs like this:
(§6)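 MCD-fed (8 weeks) male SD rats, urethane-anesthetized and cannulated, dosed EZE 10 mg/kg by gavage in 0.25% carboxymethylcellulose (n=3-5). Urine collected by bladder puncture 120 min post-dose; parent and total EZE (after β-glucuronidase, 50°C, 60 min) by LC-MS/MS, glucuronide calculated as their difference.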

Data set [20] in a line: Drug metabolism in methionine and choline deficient fed Sprague-Dawley rat urine assessed as ezetimibe glucuronide formation at 10 mg/kg, po after 120 mins by LC-MS/MS method. The class given is ADME, organism-based. Further details: dose 10 mg/kg, route oral. The note with it: in vivo, 2 h. A digest of the protocol:
as §6

Calls of active or inactive are those of the source. The rule behind the calls is not given here.

Turning to `O=C(O)[C@H]1O[C@@H](Oc2ccc([C@@H]3[C@@H](CC[C@H](O)c4ccc(F)cc4)C(=O)N3c3ccc(F)cc3)cc2)[C@H](O)[C@@H](O)[C@@H]1O`, the Drug metabolism entry was “metabolite_detected” in data set [1] and “metabolite_not_detected” in [2].
Consider `O=C1[C@H](CC[C@H](O)c2ccc(F)cc2)[C@@H](c2ccc(O)cc2)N1c1ccc(F)cc1` [EZETIMIBE], for which the Drug uptake result (in data set [3]; in the data set with Plasma [7]; in the data set with Plasma [9]; with Plasma [11]; in the data set with Plasma [13]; in data set [15]) was “Active” each time. Also, the Drug uptake result in [17] was “Not Active”; in data set [19] it was “Active”. Besides, the Drug metabolism result (in data set [4]; in the data set on Plasma [8]; with Plasma [10]; in the data set with Plasma [12]; in the data set with Plasma [14]; in [16]) was “metabolite_detected” each time. For the same molecule, the Drug metabolism entry in data set [18] is listed as “metabolite_not_detected”; in data set [20], “metabolite_detected”. Also, the outcome in the data set on Rattus norvegicus [5] and with Rattus norvegicus [6] was inactive.

The values are drawn from ChEMBL document CHEMBL3526134, “Molecular mechanism of altered ezetimibe disposition in nonalcoholic steatohepatitis” (Drug Metab Dispos, 2012).
